Measured values from ChEMBL document CHEMBL2040734, “Benzothiazoles: search for anticancer agents” (2012).

How the values were obtained:
Assay type in all cases: functional
786-0 [1] = experiment: Cytotoxicity against human 786-0 cells assessed as cell growth at 0.1 uM after 48 hrs by sulforhodamine B assay; conditions: 786-0, 48 h, read-out: Activity
Procedure, shortened: (§1)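 NCI-60 five-dose screen. Cells were grown in RPMI 1640 with 5% FBS and 2 mM L-glutamine and preincubated 24 h. Compound (DMSO stock) was tested at 0.01, 0.1, 1, 10 and 100 µM for 48 h at 37 °C. Cells were fixed in situ with cold TCA (final 10%) and stained with 0.4% SRB. A515 was read, and percent growth was calculated against time-zero and control plates.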

EKVX = experiment: Growth inhibition of human EKVX cells after 48 hrs by sulforhodamine B assay
Procedure, shortened: (§2)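 Adherent NCI-60 lines were grown in RPMI 1640 with 5% FBS and 2 mM L-glutamine, plated at 5000–40,000 cells/well and preincubated 24 h. They were then exposed to five concentrations (0.01–100 µM, from a DMSO stock) for 48 h at 37 °C, 5% CO2. Cells were fixed with cold TCA (10% final, 60 min, 4 °C) and stained with 0.4% SRB. Dye was solubilized in 10 mM Tris base and A515 read. GI50 was derived from time-zero, control and treated absorbances.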

U-251 [2] = experiment: Cytotoxicity against human U251 cells assessed as cell growth at 0.1 uM after 48 hrs by sulforhodamine B assay; conditions: U-251, 48 h, read-out: Activity
HT-29 = experiment: Growth inhibition of human HT-29 cells after 48 hrs by sulforhodamine B assay; conditions: HT-29, 48 h; procedure, shortened: as §2
U-251 [3] = experiment: Cytotoxicity against human U251 cells assessed as cell growth at 100 uM after 48 hrs by sulforhodamine B assay; conditions: U-251, 48 h, read-out: Activity
COLO 205 = experiment: Cytotoxicity against human COLO205 cells assessed as cell growth at 1 uM after 48 hrs by sulforhodamine B assay; conditions: COLO 205, 48 h, read-out: Activity; procedure, shortened: as §1
786-0 [4] = experiment: Cytotoxicity against human 786-0 cells assessed as cell growth at 0.01 uM after 48 hrs by sulforhodamine B assay; conditions: 786-0, 48 h, read-out: Activity; procedure, shortened: as §1
SW-620 = experiment: Cytotoxicity against human SW620 cells assessed as cell growth at 0.1 uM after 48 hrs by sulforhodamine B assay; conditions: SW-620, 48 h, read-out: Activity
HCC 2998 = experiment: Cytotoxicity against human HCC2998 cells assessed as cell growth at 10 uM after 48 hrs by sulforhodamine B assay; conditions: HCC 2998, 48 h, read-out: Activity
Procedure, shortened: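 Five-dose NCI panel run at 0.01, 0.1, 1, 10 and 100 µM. Cells were in RPMI 1640 with 5% FBS and 2 mM L-glutamine, seeded at 5000–40,000 cells/well and pre-incubated 24 h. Drug was diluted from a DMSO stock into medium with 50 µg/ml gentamicin. Exposure was 48 h at 37 °C, 5% CO2. Cells were fixed with cold TCA and stained with 0.4% SRB, read at 515 nm. Percent growth came from time-zero, control and test absorbances.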

Malme-3M [5] = experiment: Cytotoxicity against human MALME-3M cells assessed as cell growth at 0.1 uM after 48 hrs by sulforhodamine B assay; conditions: read-out: Activity
SF-295 [6] = experiment: Cytotoxicity against human SF295 cells assessed as cell growth at 1 uM after 48 hrs by sulforhodamine B assay; conditions: SF-295, 48 h, read-out: Activity
SK-MEL-28 = experiment: Cytotoxicity against human SK-MEL-28 cells assessed as cell growth at 10 uM after 48 hrs by sulforhodamine B assay; conditions: SK-MEL-28, 48 h, read-out: Activity
[7] = Growth inhibition of human Hs 578T cells after 48 hrs by sulforhodamine B assay; conditions: for CC50: read-out: LC50 (the source's name); procedure, shortened: as §2
MCF7 [8] = experiment: Cytotoxicity against human MCF7 cells assessed as cell growth at 10 uM after 48 hrs by sulforhodamine B assay; conditions: MCF7, 48 h, read-out: Activity
MOLT-4 = experiment: Growth inhibition of human MOLT4 cells after 48 hrs by sulforhodamine B assay; conditions: MOLT-4, 48 h
Procedure, shortened: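 Leukemia suspension lines were grown in RPMI 1640 with 5% FBS and 2 mM L-glutamine and plated at 5000–40,000 cells/well with 24 h preincubation. They were treated at 0.01, 0.1, 1, 10 and 100 µM (DMSO stock) for 48 h at 37 °C. Settled cells were fixed with 80% TCA (16% final) and stained with 0.4% SRB in 1% acetic acid, then read at 515 nm. GI50 was calculated against time-zero and control wells.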

CAKI-1 = experiment: Growth inhibition of human Caki1 cells after 48 hrs by sulforhodamine B assay; conditions: CAKI-1, 48 h; for CC50: read-out: LC50 (the source's name); procedure, shortened: as §2
SF-295 [9] = experiment: Cytotoxicity against human SF295 cells assessed as cell growth at 10 uM after 48 hrs by sulforhodamine B assay; conditions: SF-295, 48 h, read-out: Activity
OVCAR-8 = experiment: Cytotoxicity against human OVCAR8 cells assessed as cell growth at 1 uM after 48 hrs by sulforhodamine B assay; conditions: OVCAR-8, 48 h, read-out: Activity
RPMI-8226 = experiment: Cytotoxicity against human RPMI8226 cells assessed as cell growth at 0.1 uM after 48 hrs by sulforhodamine B assay; conditions: RPMI-8226, 48 h, read-out: Activity
Malme-3M [10] = experiment: Growth inhibition of human MALME-3M cells after 48 hrs by sulforhodamine B assay; conditions: for CC50: read-out: LC50 (the source's name); procedure, shortened: as §2
MCF7 [11] = experiment: Growth inhibition of human MCF7 cells after 48 hrs by sulforhodamine B assay; conditions: MCF7, 48 h; for CC50: read-out: LC50 (the source's name); procedure, shortened: as §2
UACC-62 = experiment: Cytotoxicity against human UACC62 cells assessed as cell growth at 0.01 uM after 48 hrs by sulforhodamine B assay; conditions: UACC-62, 48 h, read-out: Activity
SK-OV-3 = experiment: Cytotoxicity against human SKOV3 cells assessed as cell growth at 0.1 uM after 48 hrs by sulforhodamine B assay; conditions: SK-OV-3, 48 h, read-out: Activity
A549 = experiment: Cytotoxicity against human A549 cells assessed as cell growth at 0.1 uM after 48 hrs by sulforhodamine B assay; conditions: A549, 48 h, read-out: Activity; procedure, shortened: as §1
NCI-H460 = experiment: Cytotoxicity against human NCI-H460 cells assessed as cell growth at 10 '-5 M after 48 hrs by sulforhodamine B assay; conditions: NCI-H460, 48 h, read-out: Activity
TK-10 = experiment: Cytotoxicity against human TK10 cells assessed as cell growth at 100 uM after 48 hrs by sulforhodamine B assay; conditions: TK-10, 48 h, read-out: Activity
NCI/ADR-RES = experiment: Cytotoxicity against human NCI/ADR-RES cells assessed as cell growth at 0.01 uM after 48 hrs by sulforhodamine B assay; conditions: read-out: Activity
OVCAR-3 = experiment: Cytotoxicity against human OVCAR3 cells assessed as cell growth at 10 uM after 48 hrs by sulforhodamine B assay; conditions: OVCAR-3, 48 h, read-out: Activity

Cc1ccc2nc(Nc3c(C)cccc3C)sc2c1
growth at 0.1 µM (786-0 [1]): 97% | LC50 (EKVX): > 100 µM | TGI (EKVX): > 100 µM | growth at 0.1 µM (U-251 [2]): 105% | GI50 (HT-29): 0.629 µM | LC50 (concentration killing 50% of cells) (HT-29): > 100 µM | TGI (HT-29): > 100 µM | growth at 100 µM (U-251 [3]): 31% | growth at 1 µM (COLO 205): 82% | growth at 0.01 µM (786-0 [4]): 97% | growth at 0.1 µM (SW-620): 94% | growth at 10 µM (HCC 2998): 53% | growth at 0.1 µM (Malme-3M [5]): 103% | growth at 1 µM (SF-295 [6]): 44% | growth at 10 µM (SK-MEL-28): 45% | GI50 [7]: 3.84 µM | TGI [7]: > 100 µM | CC50 [7]: > 100 µM | growth at 10 µM (MCF7 [8]): 19% | GI50 (MOLT-4): > 100 µM | LC50 (MOLT-4): > 100 µM | TGI (MOLT-4): > 100 µM | GI50 (CAKI-1): 0.564 µM | TGI (CAKI-1): > 100 µM | CC50 (CAKI-1): > 100 µM | growth at 10 µM (SF-295 [9]): 15% | growth at 1 µM (OVCAR-8): 89% | growth at 0.1 µM (RPMI-8226): 100% | TGI (Malme-3M [10]): > 100 µM | CC50 (Malme-3M [10]): > 100 µM | GI50 (MCF7 [11]): 1.2 µM | TGI (MCF7 [11]): > 100 µM | CC50 (MCF7 [11]): > 100 µM | growth at 0.01 µM (UACC-62): 92% | growth at 0.1 µM (SK-OV-3): 104% | growth at 0.1 µM (A549): 108% | growth at 10 µM (NCI-H460): 22.7% | growth at 100 µM (TK-10): 72% | growth at 0.01 µM (NCI/ADR-RES): 98% | growth at 10 µM (OVCAR-3): 52%

Clc1cccc(Cl)c1Nc1nc2cccc(Cl)c2s1
growth at 0.1 µM (786-0 [1]): 94% | GI50 (EKVX): 0.299 µM | LC50 (EKVX): 4.26 µM | TGI (EKVX): 1.4 µM | growth at 0.1 µM (U-251 [2]): 98% | GI50 (HT-29): 1.29 µM | LC50 (concentration killing 50% of cells) (HT-29): 6.97 µM | TGI (HT-29): 2.99 µM | growth at 100 µM (U-251 [3]): -50% | growth at 1 µM (COLO 205): 74% | growth at 0.01 µM (786-0 [4]): 106% | growth at 0.1 µM (SW-620): 91% | growth at 10 µM (HCC 2998): -88% | growth at 0.1 µM (Malme-3M [5]): 90% | growth at 1 µM (SF-295 [6]): 33% | growth at 10 µM (SK-MEL-28): -86% | GI50 [7]: 0.938 µM | TGI [7]: 3.49 µM | CC50 [7]: > 100 µM | growth at 10 µM (MCF7 [8]): -86% | GI50 (MOLT-4): 1.05 µM | LC50 (MOLT-4): > 100 µM | TGI (MOLT-4): 3.75 µM | GI50 (CAKI-1): 0.259 µM | TGI (CAKI-1): 1.46 µM | CC50 (CAKI-1): 4.23 µM | growth at 10 µM (SF-295 [9]): -87% | growth at 1 µM (OVCAR-8): 58% | growth at 0.1 µM (RPMI-8226): 97% | GI50 (Malme-3M [10]): 1.03 µM | TGI (Malme-3M [10]): 2.4 µM | CC50 (Malme-3M [10]): 5.6 µM | GI50 (MCF7 [11]): 0.811 µM | TGI (MCF7 [11]): 2.24 µM | CC50 (MCF7 [11]): 5.37 µM | growth at 0.01 µM (UACC-62): 94% | growth at 0.1 µM (SK-OV-3): 99% | growth at 0.1 µM (A549): 99% | growth at 10 µM (NCI-H460): -57.9% | growth at 100 µM (TK-10): -67% | growth at 0.01 µM (NCI/ADR-RES): 99% | growth at 10 µM (OVCAR-3): -96%
